Data published in ChEMBL document CHEMBL5500359, “Identification of a new bisindolinone arresting IGROV1 cells proliferation” (Eur J Med Chem, 2024).

What was measured:
[1] = system: Breast cancer cell line; test: Cytotoxicity against human Breast cancer cells incubated for 48 hrs by SRB assay; assay type: functional
Method in brief: (§1)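 NCI-60 five-concentration screen: lines seeded 5×10^3–4×10^4 cells/well depending on line; compound diluted in fresh medium at scalar concentrations 0–100 or 0–1000 μM; 48 h exposure, in situ fixation, sulforhodamine B protein staining, optical density read; GI50, TGI and LC50 per NCI procedures; panel mean = mean graph midpoint.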

[2] = system: Prostatic carcinoma cell; test: Cell growth inhibition of human Prostate carcinoma cells incubated for 48 hrs by SRB assay; assay type: functional; method in brief: as §1
[3] = system: Ovarian cancer cell line; test: Cytostatic activity against human Ovarian cancer cells incubated for 48 hrs by SRB assay; assay type: functional; method in brief: as §1
[4] = system: Renal cancer cell line; test: Cytostatic activity against human Renal cancer cells incubated for 48 hrs by SRB assay; assay type: functional; method in brief: as §1
[5] = system: Colon carcinoma cell; test: Cytotoxicity against human Colon carcinoma cells incubated for 48 hrs by SRB assay; assay type: functional; method in brief: as §1
[6] = system: Breast cancer cell line; test: Cytostatic activity against human Breast cancer cells incubated for 48 hrs by SRB assay; assay type: functional; method in brief: as §1
[7] = system: CNS carcinoma cell; test: Cell growth inhibition of human CNS carcinoma cells incubated for 48 hrs by SRB assay; assay type: functional; method in brief: as §1
[8] = system: Breast cancer cell line; test: Cell growth inhibition of human Breast cancer cells incubated for 48 hrs by SRB assay; assay type: functional; conditions: read-out: LC50 (the source's name)
Method in brief: (§2)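 NCI DTP five-concentration screen. Cells were seeded at 5 × 10³–4 × 10⁴ cells/well, depending on the line. Compounds were diluted in fresh medium and added at scalar concentrations over 0–1000 µM or 0–100 µM. After 48 h the cells were fixed in situ, stained with sulforhodamine B, and optical density was read. GI50, TGI and LC50 were derived by NCI procedures, and the panel mean is the mean graph midpoint.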

[9] = system: Panel NCI-60 (60 carcinoma cell lines); test: Cytostatic activity against human Panel NCI-60 (60 carcinoma cell lines) incubated for 48 hrs by SRB assay; assay type: functional; method in brief: as §1
[10] = system: Melanoma cell line; test: […] against human Melanoma cells incubated for 48 hrs by SRB assay; assay type: functional; conditions: read-out: LC50 (the source's name); method in brief: as §2
[11] = Cytotoxicity against human Leukemia cancer cells incubated for 48 hrs by SRB assay; assay type: functional; conditions: Leukemia cell, read-out: LC50 (the source's name); method in brief: as §2
[12] = Cytostatic activity against human Leukemia cancer cells incubated for 48 hrs by SRB assay; assay type: functional, Leukemia cell; method in brief: as §1
[13] = system: Panel NCI-60 (60 carcinoma cell lines); test: Cell growth inhibition of human Panel NCI-60 (60 carcinoma cell lines) incubated for 48 hrs by SRB assay; assay type: functional; method in brief: as §1
[14] = system: Ovarian cancer cell line; test: Cytotoxicity against human Ovarian cancer cells incubated for 48 hrs by SRB assay; assay type: functional; method in brief: as §1
[15] = system: Renal cancer cell line; test: Cell growth inhibition of human Renal cancer cells incubated for 48 hrs by SRB assay; assay type: functional; method in brief: as §1
[16] = Cell growth inhibition of human Leukemia cancer cells incubated for 48 hrs by SRB assay; assay type: functional; method in brief: as §1
[17] = system: Colon carcinoma cell; test: Cytostatic activity against human Colon carcinoma cells incubated for 48 hrs by SRB assay; assay type: functional; method in brief: as §1
[18] = system: CNS carcinoma cell; test: Cytostatic activity against human CNS carcinoma cells incubated for 48 hrs by SRB assay; assay type: functional; method in brief: as §1
[19] = system: Melanoma cell line; test: Cell growth inhibition of human Melanoma cells incubated for 48 hrs by SRB assay; assay type: functional; method in brief: as §1
[20] = system: NSCLC; test: Cell growth inhibition of human NSCLC cells incubated for 48 hrs by SRB assay; assay type: functional; method in brief: as §1

| Structure (SMILES) | GI [1] | GI [2] | TGI [3] | GI [4] | GI [5] | TGI [6] | GI50 [7] | CC50 [8] | GI [9] | CC50 [10] | CC50 [11] | GI [12] | GI50 [13] | GI [14] | GI50 [15] | GI50 [16] | TGI [17] | GI [18] | GI [19] | GI [20] |
| --- | --- | --- | --- | --- | --- | --- | --- | --- | --- | --- | --- | --- | --- | --- | --- | --- | --- | --- | --- | --- |
| COc1cc2c(/C=C3/C(=O)N(C)c4cc5c(cc43)/C(=C\c3c(Cl)[nH]c4cc(C)c(OC)cc34)C(=O)N5C)c(Cl)[nH]c2cc1C | 33.11 µM | 1.82 µM | 10.7 µM | 7.24 µM | 9.77 µM | 10 µM | 1.82 µM | 24.6 µM | 7.59 µM | 6.46 µM | 42.7 µM | 5.37 µM | 2.04 µM | 45.71 µM | 1.95 µM | 1.2 µM | 4.17 µM | 7.76 µM | 2.34 µM | 2.19 µM |
| COc1ccc2c(c1)/C(=C\c1cc(C(C)(C)C)cc(/C=C3/C(=O)N(C)c4ccc(OC)cc43)c1O)C(=O)N2C | 36.31 µM | 3.09 µM | 7.24 µM | 8.32 µM | 16.98 µM | 6.17 µM | 1.91 µM | 2.24 µM | 6.61 µM | 3.98 µM | 100 µM | 20.42 µM | 2.24 µM | 28.18 µM | 2.51 µM | 2.82 µM | 4.79 µM | 4.9 µM | 1.86 µM | 2.34 µM |
| CC(C)(C)c1cc(/C=C2/C(=O)Nc3ccc(F)cc32)c(O)c(/C=C2/C(=O)Nc3ccc(F)cc32)c1 | 46.77 µM | 3.89 µM | 15.8 µM | 14.13 µM | 42.66 µM | 19.5 µM | 2.95 µM | 3.8 µM | 13.8 µM | 9.77 µM | 60.3 µM | 12.02 µM | 3.8 µM | 47.86 µM | 4.68 µM | 3.09 µM | 14.8 µM | 12.02 µM | 3.02 µM | 4.17 µM |
| COc1cc2c(c(OC)c1OC)C(=Cc1cc(C(C)(C)C)cc(/C=C3\C(=O)Nc4cc(OC)c(OC)c(OC)c43)c1O)C(=O)N2 | 50.12 µM | 1.91 µM | 5.13 µM | 4.9 µM | 8.13 µM | 4.9 µM | 1.62 µM | 1.86 µM | 4.37 µM | 3.63 µM | 60.3 µM | 6.03 µM | 1.95 µM | 25.12 µM | 2.19 µM | 2.19 µM | 3.89 µM | 3.31 µM | 1.82 µM | 1.95 µM |
| CC(C)(C)c1cc(/C=C2/C(=O)Nc3cccc(F)c32)c(O)c(/C=C2/C(=O)Nc3cccc(F)c32)c1 | 33.88 µM | 2.75 µM | 5.89 µM | 7.24 µM | 16.98 µM | 8.51 µM | 2.09 µM | 2.04 µM | 6.46 µM | 5.5 µM | 22.9 µM | 4.79 µM | 2.14 µM | 15.49 µM | 2.45 µM | 1.58 µM | 6.46 µM | 6.46 µM | 2.29 µM | 2.14 µM |
